# Most compounds without a hit are left out; they make up all but 9.3% or so of the library.
# D1 mod = allosterically modulates the human D1 dopamine receptor; AID 641; HEK293 D1, CRE-luciferase, dopamine EC30 potentiation; actives deviate in either direction; B-score at 10 µM; actives 5.9% (n = 58,000); P21728;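 active = luminescence count or its row- and column-corrected plate score outside the 99.7% band of the plate's sample wells, on either side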
# Target sequence (P21728 whole entry, looked up): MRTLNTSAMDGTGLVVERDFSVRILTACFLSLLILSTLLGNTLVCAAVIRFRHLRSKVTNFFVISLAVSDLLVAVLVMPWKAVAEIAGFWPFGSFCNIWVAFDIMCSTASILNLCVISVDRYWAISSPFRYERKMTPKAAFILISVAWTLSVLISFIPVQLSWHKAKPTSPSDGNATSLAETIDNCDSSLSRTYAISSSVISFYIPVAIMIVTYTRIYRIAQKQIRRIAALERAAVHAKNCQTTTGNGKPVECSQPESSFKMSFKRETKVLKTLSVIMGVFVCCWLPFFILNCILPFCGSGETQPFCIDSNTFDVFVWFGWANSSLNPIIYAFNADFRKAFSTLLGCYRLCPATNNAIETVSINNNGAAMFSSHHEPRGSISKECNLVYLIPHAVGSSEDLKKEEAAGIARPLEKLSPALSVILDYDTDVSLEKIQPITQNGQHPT
# hDAT+cocaine = changed human dopamine transporter uptake under cocaine IC80; Q01959; LLC-PK1 hDAT cells, [14C]-dopamine uptake with cocaine IC80; actives deviate in either direction; B-score at 10 µM; actives 1.3% (n = 110,000);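 active = Z score or B-score, a plate-position-corrected score, falls beyond the plate's 99.7% confidence bounds, in either direction; inactive = both scores lie inside the 99.7% bounds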
# tolC growth inh = growth inhibitors of E. coli BW25113 tolC mutant; OD615; growth inhibition, % at 10 µM (by protocol); actives 2.2% (n = 65,000); AID 573;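 active = growth inhibition at or above a cutoff equal to the mean over every tested compound plus 3 SD, cut at about 60% in these data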;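 note: growth measured after 20 h incubation at 37 °C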
#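 Signal: optical density read at 615 nm; Assay system: E. coli ΔtolC::kan strain BW25113; Times: 20 h incubation with compound, 37 °C; Dosing: 10 µM final, single dose.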
# PostGolgi yeast = growth inhibition of a yeast mutant, post-Golgi transport screen. post-Golgi transport phenotypic cell assay. inhibition, % at 10 µM. actives 0.9% (n = 98,000);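 note: yeast cells grown in 1536-well plates; yeast grown about 18 h at 30C before absorbance read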
# PostGolgi ctrl = yeast control strain growth, post-Golgi counter-screen. inhibition, % at 10 µM. efflux-deficient yeast background strain, growth absorbance A615, 16 h. actives 5% (n = 98,000)
# Ecoli WT expand = E. coli BW25113 growth inhibition, expanded screen; OD600 absorbance; growth inhibition, % at 100 µM; actives 0.15% (n = 98,000); AID 710;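 active = growth inhibition above about 50% at one test dose, limit read from the data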;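 note: growth measured after 20 h incubation at 37 °C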
# D1 mod confirm = confirmation of human D1 dopamine receptor allosteric modulators | HEK293 D1 CRE-luciferase, dopamine EC30 potentiation; active compounds read high | actives 88% (n = 2,200) | shares compounds with D1 mod | luminescence at 10 µM;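 active = luminescence in either of two replicates above the same-plate mean plus 3 SD of the low-dose dopamine control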
# D1 no dopamine = activates D1 CRE-luciferase signal without dopamine present; shares compounds with D1 mod; luminescence at 10 µM; HEK293 D1 CRE-luciferase, luminescence, no dopamine; active compounds read high; actives 0.8% (n = 1,900); in the data active = luminescence above about 3900
# Isoprot counter = counter-screen for D1 modulators: isoproterenol response in HEK293 cells | shares compounds with D1 mod | HEK293 D1 CRE-luciferase, isoproterenol EC30 counter-screen | calls only at 10 µM | actives 63% (n = 2,200) | AID 647;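 active = luminescence in either replicate above plate mean of wells with a partly effective reference agonist dose plus 3 SD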;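 note: isoproterenol raises cAMP through native beta-adrenoceptor Gs so signal bypasses D1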
# Hits are given with their value; - = inactive; . = no result given; + = active, no number. Cut-off read from the data, not from the text of the source, unless noted: active = inhibition above about 30%; inactive = the rest.
SMILES,D1 mod,hDAT+cocaine,tolC growth inh,PostGolgi yeast,PostGolgi ctrl,Ecoli WT expand,D1 mod confirm,D1 no dopamine,Isoprot counter
CCOC(=O)CCS(=O)(=O)c1ccc(-c2ccc(S(=O)(=O)CCC(=O)OCC)cc2)cc1,.,-,.,-,-,-,.,.,.
N#Cc1c(-c2ccccc2)cc(-c2ccco2)c(C#N)c1N,2.87,.,-,-,-,-,6724,.,-
CCOC(=O)c1sc(NC(=O)CSc2nnc(C)s2)c(C(=O)OCC)c1C,6.1,-,-,-,-,-,25484,-,+
CCS(=O)CCSc1nc2ccccc2s1 (stereo not drawn),.,-,.,-,-,-,.,.,.
CCCCSc1nc2c(cnn2-c2ccc(F)cc2)c(=O)[nH]1,7,-,-,-,-,-,7560,-,-
Nc1ncnc2oc(-c3ccco3)c(-c3ccco3)c12,10,-,-,-,-,-,19128,24288,+
CCc1nc2ccccc2n(CC)c1=O,4.2,-,-,-,-,-,10236,-,+
CCCC1(C(=O)OCC)NC(c2ccc(N(C)C)cc2)C2C(=O)N(c3ccc(OCC)cc3)C(=O)C21 (stereo not drawn),2.9,-,-,-,-,-,-,-,-
COCCCNc1nc(-c2ccncc2)nc2ccccc12,5.7,-,-,-,-,-,6996,.,+
CSC(=NC#N)N1CCN(c2ccc(Cl)cc2)CC1,.,-,.,-,-,-,.,.,.
CC(C)CC(NC(=O)OC(C)(C)C)c1cn([C@@H](Cc2ccc(O)cc2)C(=O)N2CCN(C(=O)OC(C)(C)C)CC2)nn1 (stereo partly drawn),.,-,.,.,.,.,.,.,.
COC(=O)C(NNc1ccccc1C)(NC(=O)c1ccc(F)cc1)C(F)(F)F (stereo not drawn),.,-,.,-,-,-,.,.,.
Cc1nnc(SCc2ccc(Cl)cc2)n1CC1CCCO1 (stereo not drawn),-,-,-,-,-,-,.,.,.
CCOc1ccc(CC(=O)NCc2cn3c(C)csc3n2)cc1,-,-,-,-,-,-,.,.,.
Cc1csc2ncc(C(=O)NC(C)c3ccccc3)c(=O)n12 (stereo not drawn),.,-,-,-,-,-,.,.,.
Cc1cc(C)c(C#N)c(SCc2ccc(C#N)cc2)n1,7.4,-,-,-,-,-,7996,-,-
N#Cc1nc(-c2ccccc2Cl)oc1NCc1ccco1,4.74,-,-,-,31.4,-,12632,-,+
CCCC(=O)Nc1cc2c(cc1C(=O)c1ccccc1)OCCO2,6.3,-,-,-,-,-,13204,-,+
CCCSc1nsc(SCCC)c1C(N)=O,4.4,-,-,-,-,-,9628,-,-
CCOC(=O)c1[nH]c(C)c(C(=O)c2cc(F)ccc2F)c1C,5.7,.,-,-,-,-,8492,-,+
CCOC(=O)c1c(NC(=O)CC)sc(C(C)=O)c1C,16,-,-,-,-,-,12336,-,+
CN(CC(=O)O)Cc1nc2ccccc2[nH]1,.,-,.,-,-,-,.,.,.
Cc1nc(N2CCOCC2)c2oc3ccccc3c2n1,4.6,-,-,-,-,-,13356,-,+
C=CCSc1nc2c(cc1C#N)CCC2,-,-,-,-,-,-,.,.,.
CCC(=O)N1CCN(c2ccccc2NC(=O)COc2cc(C)ccc2C(C)C)CC1,-,-,-,-,-,-,.,.,.
SMILES,D1 mod,hDAT+cocaine,tolC growth inh,PostGolgi yeast,PostGolgi ctrl,Ecoli WT expand,D1 mod confirm,D1 no dopamine,Isoprot counter
O=C(NCc1ccco1)c1cc2n(n1)C(C(F)(F)F)CC(c1ccc(F)cc1)N2 (stereo not drawn),-,-,-,-,-,-,.,.,.
CCn1ncc(C2=NOC(C(=O)NCc3ccccc3)C2)c1C (stereo not drawn),7.67,-,-,-,-,-,12364,-,-
C=C(C)CSc1nc2c(cc1C#N)CCC2,5,-,-,-,-,-,8952,-,-
CN(C(=O)CSc1nc(N)nn1-c1ccccc1)c1ccccc1,11,-,-,-,-,-,-,-,-
CCCc1cc(C(=O)Nc2cc(OC)c(Cl)cc2OC)no1,-,.,-,-,-,-,.,.,.
O=S(=O)(c1ccccc1)n1ccc2cccnc21,.,-,.,-,-,-,.,.,.
C=C(C)C1Cc2nc(N)nc(C)c2C1 (stereo not drawn),14,-,-,-,-,-,14408,-,+
COc1ccc(-c2cnn3c4c(c(C)nc23)CCN4C(C)C)cc1OC,.,-,.,-,-,-,.,.,.
CC1(C)CC2CC(C)(CN2C(=O)COC(=O)c2ccc(Cl)c(N)c2)C1 (stereo not drawn),.,-,.,-,-,-,.,.,.
COC(=O)c1ccccc1NC(=O)C1CCN(S(=O)(=O)c2cc(C)ccc2OC)CC1,17.5,-,-,-,-,-,16104,-,+
CCOc1ccc(-c2nc(S(=O)(=O)c3ccccc3)c(NCc3cccnc3)o2)cc1,5.7,-,-,-,-,-,8380,-,+
COc1ccc(CNc2oc(-c3ccccc3)nc2C#N)cc1,10.4,-,-,-,-,-,18596,-,+
CC(C)Cn1c(=O)c(C2=NS(=O)(=O)c3ccccc3N2)c(O)c2ccccc21,-,.,-,.,.,.,.,.,.
O=C(CCN1CCc2ccccc2C1)Nc1ccccc1F,-,-,-,-,-,-,.,.,.
COC(=O)CSc1ncnc2c1sc1nc(-c3ccco3)c3c(c12)CC(C)(C)OC3,.,.,-,-,-,-,.,.,.
O=C(CSc1nnc(-c2ccccc2Br)o1)N1CCc2ccccc2C1,9.9,2.9,-,-,-,-,18392,-,+
CCCc1cc(C(=O)Nc2sc(C(C)=O)c(C)c2C(=O)OCC)no1,6.5,-,-,-,-,-,7336,-,-
Nc1nc(CN2CCN(Cc3ccccc3)CC2)nc(Nc2ccccc2)n1,.,-,.,-,-,-,.,.,.
O=C(CCn1c(=S)[nH]c2ccccc2c1=O)NCCCN1CCOCC1,.,-,.,-,-,-,.,.,.
COC(=O)c1ccc(CSc2nc3c(cnn3-c3ccc(F)cc3)c(=O)[nH]2)o1,5.3,-,.,-,-,-,9428,-,-
COc1cc2c(cc1OC)C(C(=O)Nc1ccc3c(c1)OCCO3)C1c3ccccc3CCN1C2=O (stereo not drawn),4.1,-,-,-,-,-,6868,-,-
O=c1c2c(C(F)(F)F)cc(C(F)(F)F)nc2[nH]n1-c1ccccc1,.,-,.,-,-,-,.,.,.
CCOC(=O)c1c(-c2ccsc2)csc1N,7.5,-,-,-,-,-,8708,-,-
C=CCn1c(SCCCC)nc(O)cc1=O,3.6,-,-,-,-,-,-,-,-
N#Cc1nc(-c2ccco2)oc1NCc1ccc(F)cc1,6.57,-,-,-,-,-,12560,-,+
CC1CCN(c2c(NCc3ccc(C(=O)N4c5ccccc5CC4C)cc3)c(=O)c2=O)CC1 (stereo not drawn),-,-,-,-,-,-,.,.,.
O=C(CN1C(=O)c2ccccc2S1(=O)=O)N1CCOCC1,-,-,-,-,-,-,.,.,.
